According to ChEMBL document CHEMBL4130632, “Targeting Myeloid Differentiation Using Potent 2-Hydroxypyrazolo[1,5- a]pyridine Scaffold-Based Human Dihydroorotate Dehydrogenase Inhibitors” (J Med Chem, 2018):

Assays:
[1] = target: Dihydroorotate dehydrogenase (quinone), mitochondrial (Homo sapiens, UniProt Q02127); test: Inhibition of recombinant N-terminal GST-tagged human DHODH (31 to 395 residues) expressed in Escherichia coli BL21(DE3) assessed as inhibition of DCIP reduction using dihydroorotate as substrate preincubated for 5 mins followed by substrate addition measured after 5 mins
Sequence of Dihydroorotate dehydrogenase (quinone), mitochondrial (Q02127 whole entry, the tested form may be a part): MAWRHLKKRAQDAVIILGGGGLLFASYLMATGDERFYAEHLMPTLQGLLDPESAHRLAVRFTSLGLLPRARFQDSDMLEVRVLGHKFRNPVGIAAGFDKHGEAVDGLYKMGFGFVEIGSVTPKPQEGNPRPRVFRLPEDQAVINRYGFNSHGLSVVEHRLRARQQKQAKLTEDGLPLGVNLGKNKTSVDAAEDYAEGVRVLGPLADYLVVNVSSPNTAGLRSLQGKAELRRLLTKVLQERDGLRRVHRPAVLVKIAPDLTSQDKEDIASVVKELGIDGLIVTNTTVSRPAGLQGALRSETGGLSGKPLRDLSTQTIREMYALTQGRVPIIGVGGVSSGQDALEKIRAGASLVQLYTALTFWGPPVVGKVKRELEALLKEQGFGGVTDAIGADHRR

[2] = Stability of the compound in human serum assessed as compound remaining at 37 degC after 24 hrs by RP-HPLC analysis; format: ADME, cell-free; details: read-out: Stability
Summary of the method: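 Compound from DMSO stock added to human male AB serum (2% cosolvent) and shaken at 37 °C. Samples taken at 0–24 h were deproteinized with 0.1% TFA in acetonitrile, centrifuged and filtered. Analyzed by C18 RP-HPLC (acetonitrile/water 70/30, 0.1% TFA). Value is % unmodified parent at 24 h.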

Jurkat [3] = test: Antiproliferative activity against human Jurkat T cells assessed as DNA content after 72 hrs by Hoechst 33258 dye-based fluorescence assay; format: functional, cell-based
Jurkat [4] = test: Antiproliferative activity against human Jurkat T cells assessed as DNA content after 72 hrs in presence of exogenous uridine by Hoechst 33258 dye-based fluorescence assay; format: functional, cell-based
PBMC [5] = test: Immunosuppressive activity against human PBMC assessed as inhibition of PHA-stimulated cell proliferation preincubated for 2 hrs followed by PHA stimulation for 72 hrs by Hoechst 33258 dye-based fluorescence assay; format: functional
PBMC [6] = test: Immunosuppressive activity against human PBMC assessed as inhibition of PHA-stimulated cell proliferation preincubated for 2 hrs followed by PHA stimulation for 72 hrs in presence of exogenous uridine by Hoechst 33258 dye-based fluorescence assay; format: functional
U-937 = test: Induction of myeloid differentiation in human U937 cells assessed as increase in CD11b expression level at 0.1 to 1 uM up to 4 days by propidium iodide staining-based flow cytometry; format: functional
Summary of the method: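 Cells plated at 1 × 10^4 with inhibitor 0.1–10 μM. Differentiation was followed daily by flow cytometry, to day 4 for U937 and day 5 for THP1. Markers were PE-CD11b for U937 and FITC-CD14 for THP1, stained 45 min at 4 °C in PBS/2% BSA/1 mM EDTA. Propidium iodide excluded dead cells. Uridine-rescue (100 μM) samples were read at day 3.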

THP-1 = test: Induction of myeloid differentiation in human THP1 cells assessed as increase in CD14 expression level at 0.1 to 1 uM up to 4 days by propidium iodide staining-based flow cytometry
Jurkat [7] = test: Cytotoxicity against human Jurkat T cells assessed as compound concentration required to induce =>30% cell death after 72 hrs by CellTox green assay; format: cell-based
Summary of the method: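 Jurkat T cells (complete X-VIVO 15, 10% FBS, 37 °C, 5% CO2; passages 5–10, mycoplasma-tested), 5 × 10^3/well. Cells exposed to 0.001–100 μM compound or DMSO vehicle for 72 h. Cell death read by CellTox Green. Value is the concentration giving significant (≥30%) cytotoxicity, mean ± SE of three independent experiments.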

Cn1nc(O)c(C(=O)Nc2c(F)c(F)c(-c3ccccc3)c(F)c2F)n1
IC50 [1]: 0.045 µM

Cn1c(=O)c(C(=O)Nc2c(F)c(F)c(-c3ccccc3)c(F)c2F)c2ccccn21
IC50 [1]: > 5 µM

Cc1c(-c2ccc(-c3ccccc3F)cc2)nc2ccc(F)cc2c1C(=O)O [BREQUINAR]
remaining at 24 h [2]: 98%
IC50 (Jurkat [3]): 0.91 µM
IC50 (Jurkat [4]): 94.2 µM
IC50 (PBMC [5]): 3.74 µM
IC50 (PBMC [6]): 59.6 µM
%max (U-937): 40%
%max (THP-1): 40%

C/C(O)=C(\C#N)C(=O)Nc1ccc(C(F)(F)F)cc1 [TERIFLUNOMIDE]
Activity (Jurkat [7]): 53 µM
